Laboratory results: ChEMBL document CHEMBL1150371, “Design and synthesis of benzenesulfonanilides active against methicillin-resistant Staphylococcus aureus and vancomycin-resistant Enterococcus” (Bioorg Med Chem, 2008)
In brackets after ≈: the same amount, converted by molar mass. Activity calls are given as the source filed them. The rule behind the calls is not given here.

Legend:
Format in all cases: functional
Staphylococcus aureus [1] = test: Antimicrobial activity against methicillin-resistant Staphylococcus aureus at […] by disk diffusion method
In short: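 Overnight nutrient-broth culture (35 °C, 12–18 h) of MRSA OM584 spread on Mueller-Hinton agar; 8-mm paper discs given 10 µL of 20 mM compound in DMSO; plates incubated at 37 °C about 20 h; inhibition zones measured and scored: −, ± (0–1 mm), +1 (1–15 mm), +2 (15–20 mm), +3 (>20 mm).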

Staphylococcus aureus [2] = test: Antimicrobial activity against methicillin-resistant Staphylococcus aureus OM584 by microdilution method
In short: (§1)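 Broth microdilution MIC per Japan Society of Chemotherapy standard method. Cultures grown in sensitivity test broth at 37 °C to OD620 0.1, inoculum ≈10^5 CFU/mL. Twofold dilutions from DMSO stock, 500 to 0.2 µg/mL; 20 h, 37 °C, humid. MIC = lowest concentration clearly inhibiting growth by visual inspection; vancomycin standard; media, DMSO and water controls; at least duplicate.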

Enterococcus faecium = test: Antimicrobial activity against vancomycin-resistant Enterococcus faecium FN-1 by microdilution susceptibility test; in short: as §1

| Compound | Activity (Staphylococcus aureus [1]) | MIC (Staphylococcus aureus [2]) [µg/mL] | MIC (Enterococcus faecium) [µg/mL] | inhibition zone (IZ) (Staphylococcus aureus [1]) [mm] |
| --- | --- | --- | --- | --- |
| COc1ccc(NS(=O)(=O)c2ccc(N)cc2)cc1 | inactive |  |  |  |
| COc1ccc(S(=O)(=O)Nc2cc(Cl)cc(Cl)c2)cc1 |  | 250 (≈ 753 µM) | 125 (≈ 376 µM) |  |
| O=S(=O)(Nc1ccc(F)cc1F)c1cc(C(F)(F)F)cc(C(F)(F)F)c1 |  | > 250 | > 250 |  |
| Cc1cccc(NS(=O)(=O)c2ccc(N)cc2)c1 | inactive |  |  |  |
| Nc1ccc(S(=O)(=O)Nc2ccc(Cl)cc2)cc1 | inactive |  |  |  |
| O=S(=O)(Nc1cccc(F)c1F)c1cc(C(F)(F)F)cc(C(F)(F)F)c1 |  | 15.6 (≈ 38.5 µM) | 62.5 (≈ 154 µM) |  |
| CN(c1cc(Cl)cc(Cl)c1)S(=O)(=O)c1cc(C(F)(F)F)cc(C(F)(F)F)c1 |  | > 250 | > 250 |  |
| Cc1cccc(NS(=O)(=O)c2ccc([N+](=O)[O-])cc2)c1 |  |  |  | 1 |
| COc1ccc(NS(=O)(=O)c2ccc(C(=O)O)cc2)cc1 | inactive |  |  |  |
| O=S(=O)(Nc1cc(Cl)nc(Cl)c1)c1cc(Cl)cc(Cl)c1 |  | 15.6 (≈ 41.9 µM) | 7.8 (≈ 21 µM) |  |
| COc1ccc(NS(=O)(=O)c2ccc([N+](=O)[O-])cc2)cc1 | inactive |  |  |  |
| CN(c1cc(C(F)(F)F)cc(C(F)(F)F)c1)S(=O)(=O)c1cc(Cl)cc(Cl)c1 |  | > 250 | > 250 |  |
| O=S(=O)(Nc1cc(Cl)c(O)c(Cl)c1)c1cc(Cl)cc(Cl)c1 |  | 31.3 (≈ 80.9 µM) | 31.3 (≈ 80.9 µM) |  |
| O=[N+]([O-])c1ccc(NS(=O)(=O)c2cc(Cl)cc(Cl)c2)cc1 |  | 7.8 (≈ 22.5 µM) | 15.6 (≈ 44.9 µM) |  |
| Cc1cc(C)cc(NS(=O)(=O)c2ccc([N+](=O)[O-])cc2)c1 | inactive |  |  |  |
| O=S(=O)(Nc1cc(C(F)(F)F)cc(C(F)(F)F)c1)c1cc(Cl)cc(Cl)c1 |  | 0.5 (≈ 1.14 µM) | 1 (≈ 2.28 µM) |  |
| Cc1ccc(S(=O)(=O)Nc2cc(C(F)(F)F)cc(C(F)(F)F)c2)cc1 | inactive | 62.5 (≈ 163 µM) | 62.5 (≈ 163 µM) |  |
| Nc1ccc(S(=O)(=O)Nc2cc(C(F)(F)F)cc(C(F)(F)F)c2)cc1 |  | 125 (≈ 325 µM) | 62.5 (≈ 163 µM) | 1 |
| O=S(=O)(Nc1cc(C(F)(F)F)cc(C(F)(F)F)c1)c1cccc(Cl)c1 |  | 31.3 (≈ 77.5 µM) | 15.6 (≈ 38.6 µM) |  |
| Cc1ccc(NS(=O)(=O)c2cc(C(F)(F)F)cc(C(F)(F)F)c2)cc1 |  | > 250 | > 250 |  |
| O=S(=O)(Nc1cc(Cl)cc(Cl)c1)c1ccc(C(F)(F)F)cc1 |  | 15.6 (≈ 42.1 µM) | 7.8 (≈ 21.1 µM) |  |
| O=S(=O)(Nc1cc(Cl)cc(Cl)c1)c1ccc(Cl)cc1 |  | 31.3 (≈ 93 µM) | 62.5 (≈ 186 µM) |  |
| Cl.O=[N+]([O-])c1ccc(S(=O)(=O)Nc2cc(C(F)(F)F)cc(C(F)(F)F)c2)cc1 |  |  |  | >20 |
| O=S(=O)(Nc1ccc(C(F)(F)F)cc1)c1cc(C(F)(F)F)cc(C(F)(F)F)c1 |  | 7.8 (≈ 17.8 µM) | 3.9 (≈ 8.92 µM) |  |

| Compound | Activity (Staphylococcus aureus [1]) | MIC (Staphylococcus aureus [2]) [µg/mL] | MIC (Enterococcus faecium) [µg/mL] | inhibition zone (IZ) (Staphylococcus aureus [1]) [mm] |
| --- | --- | --- | --- | --- |
| Nc1ccc(S(=O)(=O)Nc2cc(Cl)cc(Cl)c2)cc1 |  | 250 (≈ 788 µM) | 31.3 (≈ 98.7 µM) |  |
| CS(=O)(=O)Nc1ccc(S(=O)(=O)Nc2ccc(C(F)(F)F)cc2)cc1 | inactive |  |  |  |
| O=S(=O)(Nc1cc(Cl)nc(Cl)c1)c1cc(C(F)(F)F)cc(C(F)(F)F)c1 |  | 15.6 (≈ 35.5 µM) | 7.8 (≈ 17.8 µM) |  |
| Cc1cc(C)cc(NS(=O)(=O)c2ccc(N)cc2)c1 | inactive |  |  |  |
| O=S(=O)(Nc1cccc(C(F)(F)F)c1)c1cc(Cl)cc(Cl)c1 |  | 125 (≈ 338 µM) | 62.5 (≈ 169 µM) |  |
| Cc1ccc(NS(=O)(=O)c2cc(Cl)cc(Cl)c2)cc1 |  | > 250 | 62.5 (≈ 198 µM) |  |
| Cc1cc(C)cc(NS(=O)(=O)c2ccc(C(=O)O)cc2)c1 | inactive |  |  |  |
| Nc1ccc(NS(=O)(=O)c2cc(C(F)(F)F)cc(C(F)(F)F)c2)cc1 |  | > 250 | > 250 |  |
| O=C(O)c1ccc(S(=O)(=O)Nc2ccc(I)cc2)cc1 | inactive |  |  |  |
| Nc1ccc(S(=O)(=O)Nc2ccc(I)cc2)cc1 | inactive |  |  |  |
| O=[N+]([O-])c1ccc(NS(=O)(=O)c2cc(C(F)(F)F)cc(C(F)(F)F)c2)cc1 |  | 7.8 (≈ 18.8 µM) | 7.8 (≈ 18.8 µM) |  |
| O=S(=O)(Nc1ccc(Cl)cc1Cl)c1cc(C(F)(F)F)cc(C(F)(F)F)c1 |  | > 250 | > 250 |  |
| O=[N+]([O-])c1ccc(S(=O)(=O)Nc2cc(Cl)cc(Cl)c2)cc1 |  | > 250 | 62.5 (≈ 180 µM) |  |
| COc1ccc(NS(=O)(=O)c2cc(C(F)(F)F)cc(C(F)(F)F)c2)cc1 |  | > 250 | 125 (≈ 313 µM) |  |
| O=S(=O)(Nc1cc(F)ccc1F)c1cc(C(F)(F)F)cc(C(F)(F)F)c1 |  | 15.6 (≈ 38.5 µM) | 62.5 (≈ 154 µM) |  |
| CS(=O)(=O)Nc1ccc(S(=O)(=O)Nc2cc(C(F)(F)F)cc(C(F)(F)F)c2)cc1 |  |  |  | 0 |
| Cc1ccccc1NS(=O)(=O)c1ccc(C(=O)O)cc1 | inactive |  |  |  |
| Cc1ccc(NS(=O)(=O)c2ccc(N)cc2)cc1 | inactive |  |  |  |
| CS(=O)(=O)Nc1ccc(S(=O)(=O)Nc2ccc(Cl)cc2)cc1 |  |  |  | 0 |
| Cc1cc(C)cc(NS(=O)(=O)c2ccc(NS(C)(=O)=O)cc2)c1 | inactive |  |  |  |
| Nc1ccc(NS(=O)(=O)c2cc(Cl)cc(Cl)c2)cc1 |  | > 250 | > 250 |  |
| O=[N+]([O-])c1ccc(S(=O)(=O)Nc2ccccc2)cc1 | inactive |  |  |  |
| CN[C@H](CC(C)C)C(=O)N[C@H]1C(=O)N[C@@H](CC(N)=O)C(=O)N[C@H]2C(=O)N[C@H]3C(=O)N[C@H](C(=O)N[C@H](C(=O)O)c4cc(O)cc(O)c4-c4cc3ccc4O)[C@H](O)c3ccc(c(Cl)c3)Oc3cc2cc(c3O[C@@H]2O[C@H](CO)[C@@H](O)[C@H](O)[C@H]2O[C@H]2C[C@](C)(N)[C@H](O)[C@H](C)O2)Oc2ccc(cc2Cl)[C@H]1O [VANCOMYCIN] |  |  | 125 (≈ 86.3 µM) |  |
| Cc1ccc(NS(=O)(=O)c2ccc(C(=O)O)cc2)cc1 | inactive |  |  |  |

| Compound | Activity (Staphylococcus aureus [1]) | MIC (Staphylococcus aureus [2]) [µg/mL] | MIC (Enterococcus faecium) [µg/mL] | inhibition zone (IZ) (Staphylococcus aureus [1]) [mm] |
| --- | --- | --- | --- | --- |
| Cc1ccccc1NS(=O)(=O)c1ccc(N)cc1 | inactive |  |  |  |
| O=S(=O)(Nc1ccc(C(F)(F)F)cc1)c1cc(Cl)cc(Cl)c1 |  | 31.3 (≈ 84.6 µM) | 31.3 (≈ 84.6 µM) |  |
| Cl.Nc1ccc(S(=O)(=O)Nc2cc(C(F)(F)F)cc(C(F)(F)F)c2)cc1 |  |  |  | 1 |
| Nc1ccc(S(=O)(=O)Nc2ccccc2)cc1 | inactive |  |  |  |
| COc1ccc(NS(=O)(=O)c2cc(Cl)cc(Cl)c2)cc1 |  | 125 (≈ 376 µM) | 125 (≈ 376 µM) |  |
| Cc1ccc(S(=O)(=O)Nc2cc(Cl)cc(Cl)c2)cc1 |  | 125 (≈ 395 µM) | 62.5 (≈ 198 µM) |  |
| Nc1ccc(S(=O)(=O)Nc2ccc(C(F)(F)F)cc2)cc1 | inactive |  |  |  |
| O=S(=O)(Nc1ccc(Cl)cc1)c1cc(C(F)(F)F)cc(C(F)(F)F)c1 |  | 31.3 (≈ 77.5 µM) | 62.5 (≈ 155 µM) |  |
| O=S(=O)(Nc1cc(F)cc(F)c1)c1cc(Cl)cc(Cl)c1 |  | 31.3 (≈ 92.6 µM) | 7.8 (≈ 23.1 µM) |  |
| O=S(=O)(Nc1cc(C(F)(F)F)cc(C(F)(F)F)c1)c1ccc(F)cc1 |  | 15.6 (≈ 40.3 µM) | 62.5 (≈ 161 µM) |  |
| CS(=O)(=O)Nc1ccc(S(=O)(=O)Nc2ccccc2)cc1 | inactive |  |  |  |
| O=S(=O)(Nc1cc(Cl)c(O)c(Cl)c1)c1cc(C(F)(F)F)cc(C(F)(F)F)c1 |  | 125 (≈ 275 µM) | 62.5 (≈ 138 µM) |  |
| O=S(=O)(Nc1ccc(F)c(F)c1)c1cc(C(F)(F)F)cc(C(F)(F)F)c1 |  | 3.9 (≈ 9.62 µM) | 7.8 (≈ 19.2 µM) |  |
| COc1ccc(NS(=O)(=O)c2ccc(NS(C)(=O)=O)cc2)cc1 | inactive |  |  |  |
| Cc1cccc(NS(=O)(=O)c2ccc(NS(C)(=O)=O)cc2)c1 | inactive |  |  |  |
| O=S(=O)(Nc1ccc(Cl)cc1)c1cc(Cl)cc(Cl)c1 |  | > 250 | 125 (≈ 371 µM) |  |
| O=[N+]([O-])c1ccc(S(=O)(=O)Nc2ccc(C(F)(F)F)cc2)cc1 | inactive |  |  |  |
| Cc1ccc(NS(=O)(=O)c2ccc([N+](=O)[O-])cc2)cc1 | inactive |  |  |  |
| O=S(=O)(Nc1c(F)cccc1F)c1cc(C(F)(F)F)cc(C(F)(F)F)c1 |  | > 250 | > 250 |  |
| O=S(=O)(Nc1ccc(C(F)(F)F)cn1)c1cc(Cl)cc(Cl)c1 |  | > 250 | > 250 |  |
| O=S(=O)(Nc1c(Cl)cccc1Cl)c1cc(C(F)(F)F)cc(C(F)(F)F)c1 |  | > 250 | > 250 |  |
| Cc1ccc(NS(=O)(=O)c2ccc(NS(C)(=O)=O)cc2)cc1 | inactive |  |  |  |
| Cc1ccccc1NS(=O)(=O)c1ccc(NS(C)(=O)=O)cc1 | inactive |  |  |  |
